Laboratory results taken from paper PMC4785611 (British Journal of Haematology, 2016).
Entries after “also recorded” stand apart in the source; their conditions may differ.

Legend:
[1] = tested on: Japanese patients with relapsed and/or refractory multiple myeloma; test: Phase 1/2 study ONO-7057-01: adverse events; assay type: in vivo, human
How it was run: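 Safety set was all patients given ≥1 IV dose (10 min; Days 1, 2, 8, 9, 15, 16 of 28-day cycles). Pre-medication was 4 mg oral or IV dexamethasone, with hydration in Cycle 1. Cycle 1 also had prophylactic antibiotics, plus acyclovir if herpes history. Patients with Grade ≥3 or painful Grade 2 PN or prior ILD were excluded. AEs were graded by NCI-CTCAE v4.0 through Cycle 6, with later cycles included.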

[2] = tested on: patients with multiple myeloma; conditions: of 526 patients; ref Siegel et al, 2013; cited from earlier work
[3] = tested on: Japanese patients with relapsed and/or refractory multiple myeloma; test: Phase 1 dose escalation: dose-limiting toxicity in Cycle 1; assay type: in vivo, human; conditions: for Dose-limiting toxicity (DLT): Cycle 1
How it was run: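 Test compound was given IV over 10 min on Days 1, 2, 8, 9, 15 and 16 of 28-day cycles. The 20/27 arm received 20 mg/m2 on Days 1–2 of Cycle 1 and 27 mg/m2 from Day 8. Three or six patients per cohort: 1/3 DLT added three patients. At 2/3 or 3/6, the prior level became the recommended dose. No G-CSF was allowed during Cycle 1 evaluation.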

Which “Peripheral neuropathy under study treatment, preferred terminology (Grade)” value ([1]; Patient No. 1, 20 mg/m^2, baseline PN Grade 1, worst PN Grade before the study 3) does the source give for `CC(C)C[C@H](NC(=O)[C@H](CCc1ccccc1)NC(=O)CN1CCOCC1)C(=O)N[C@@H](Cc1ccccc1)C(=O)N[C@@H](CC(C)C)C(=O)[C@@]1(C)CO1` [carfilzomib] here?
The value was “Peripheral neuropathy (2)”.

And the “Interstitial lung disease (ILD)” value ([1]; Total, N = 50)?
Its value is “No ILD was observed”.

What about the “AEs leading to death” value ([1]; during administration period or within 30 days after final administration) of the same compound?
The value was “No AEs led to death”.

And the “New PN in patients who had never experienced PN before enrolment” value ([1]; five patients without PN history)?
The value was “no new cases of PN occurred and did not develop PN and none”.

And the “Patients with PN at baseline in whom carfilzomib exacerbated PN” value ([1]; of 35 patients with PN at baseline)?
Its value is “three”.

What about the “Patients believed to have infections leading to treatment interruption (pneumonia, fever)” value ([1]; of the 24 patients whose treatment was interrupted) of the same compound?
The value was “three”.

What about the “Patients with treatment interrupted because of neutropenia” value ([1]; of the 24 patients whose treatment was interrupted, seven events) of the same compound?
The value was “five”.

What about the “PN Grade ≥3, patients, integrated analysis” value [2] of the same compound?
Its value is “seven”.

What about the “Dose-limiting toxicity (DLT)” value ([3]; 15 mg/m^2 cohort, four patients (one not evaluable)) of the same compound?
The value was “no DLT was observed”.

What about the “Dose-limiting toxicity (DLT)” value ([3]; 20/27 mg/m^2 cohort, seven patients (one not evaluable)) of the same compound?
Its value is “no DLT was observed”.

What about the “Maximum tolerated dose (MTD)” value ([3]; doses 15, 20 and 20/27 mg/m^2) of the same compound?
Its value is “did not reach the maximum tolerated dose; also recorded: did not reach the MTD”.
